Assay results reported in ChEMBL document CHEMBL1154122, “A comprehensive study of Sansalvamide A derivatives: The structure-activity relationships of 78 derivatives in two pancreatic cancer cell lines” (2009).
Square brackets hold non-standard residues; d marks the D form. Peptide text beside a SMILES is read from it. * marks the point of attachment. dNMeF = CN[C@H](Cc1ccccc1)C(=O)O; Cha = N[C@@H](CC1CCCCC1)C(=O)O; NMeL = CN[C@@H](CC(C)C)C(=O)O; dNMeL = CN[C@H](CC(C)C)C(=O)O; Orn = NCCC[C@H](N)C(=O)O; dAbu = CC[C@@H](N)C(=O)O; Abu = CC[C@H](N)C(=O)O; Cbz = O=C(OCc1ccccc1)*; Bn = c1ccc(C*)cc1

Experiments:
BXPC-3 = assay: Cytotoxicity against human BxPC3 cells after 56 hrs by [3H]thymidine uptake assay; assay type: functional
How it was run: (§1)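 Cells seeded at 2000–2500/well in DMEM with L-glutamine, 10% FBS and 1% penicillin-streptomycin. […] After 56 h, 3H-thymidine was added for 16 h more (72 h total), then cells were harvested and counted (CPM). Inhibition = 1 − CPM treated/DMSO; IC50 taken from curves, mean and SEM.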

[1] = Cytotoxicity against human PL45 cells after 56 hrs by [3H]thymidine uptake assay; assay type: functional; how it was run: as §1

SMILES | growth inhibition (GI) (BXPC-3) [%] | growth inhibition (GI) [1] [%]
CC(C)C[C@@H]1NC(=O)[C@@H](CC(C)C)N(C)C(=O)[C@H](Cc2ccccc2)NC(=O)[C@H](CC(C)C)NC(=O)[C@@H](C(C)C)NC1=O | 38 | 26
CC(C)C[C@@H]1NC(=O)[C@H](Cc2ccccc2)NC(=O)[C@@H](CC(C)C)N(C)C(=O)[C@H](C(C)C)NC(=O)[C@H](CC(C)C)NC1=O (cyclo(FLLV[dNMeL])) | 2 | 5
CC(C)C[C@@H]1NC(=O)[C@H](Cc2ccccc2)NC(=O)[C@H](CC(C)C)NC(=O)[C@@H](C(C)C)NC(=O)[C@@H](CC(C)C)NC1=O | 12 | 14
CC(C)C[C@@H]1C(=O)N[C@H](Cc2ccccc2)C(=O)N[C@H](CC(C)C)C(=O)N[C@H](CC(C)C)C(=O)N[C@H](C(C)C)C(=O)N1C (cyclo([dF][dL][dL][dV][dNMeL])) | 30 | 11
CC(C)C[C@@H]1NC(=O)[C@H](C(C)C)NC(=O)[C@H](CC(C)C)NC(=O)[C@H](CC(C)C)N(C)C(=O)[C@H](Cc2ccccc2)NC1=O | 47 | 44
CC(C)C[C@@H]1NC(=O)[C@H](Cc2ccccc2)NC(=O)[C@H](CC(C)C)N(C)C(=O)[C@H](C(C)C)NC(=O)[C@H](CC(C)C)NC1=O (cyclo(FLLV[NMeL])) | 0 | 0
CC(C)C[C@@H]1NC(=O)[C@@H](Cc2ccccc2)NC(=O)[C@@H](CC(C)C)NC(=O)[C@@H](C(C)C)NC(=O)[C@H](CCCCN)NC1=O (cyclo(K[dV][dL][dF]L)) | 28 | 0
CC(C)C[C@@H]1NC(=O)[C@H](C(C)C)NC(=O)[C@H](CC(C)C)N(C)C(=O)[C@@H](CC(C)C)NC(=O)[C@@H](Cc2ccccc2)NC1=O (cyclo([dL][NMeL]VL[dF])) | 58 | 59
CC(C)C[C@@H]1NC(=O)[C@H](Cc2ccccc2)NC(=O)[C@H](CC(C)C)NC(=O)[C@H](C(C)C)NC(=O)[C@@H](CC(C)C)NC1=O | 0 | 0
CC(C)C[C@@H]1NC(=O)[C@@H](Cc2ccccc2)NC(=O)[C@@H](CC(C)C)NC(=O)[C@@H](C(C)C)NC(=O)[C@H](CCCCNC(=O)OCc2ccccc2)NC1=O (cyclo(K(Cbz)[dV][dL][dF]L)) | 38 | 12
CC(C)[C@@H]1NC(=O)[C@H](Cc2ccccc2)NC(=O)[C@H](C(C)C)NC(=O)[C@@H](COCc2ccccc2)NC(=O)[C@H](C(C)C)NC1=O (cyclo(FVV[dS](Bn)V)) | 15 | 0
CC(C)C[C@@H]1NC(=O)[C@H](C(C)C)NC(=O)[C@H](CCCN)NC(=O)[C@H](CC(C)C)NC(=O)[C@@H](Cc2ccc(O)cc2)NC1=O (cyclo(L[Orn]VL[dY])) | 0 | 0
CC(C)C[C@@H]1NC(=O)[C@H](Cc2ccccc2)NC(=O)[C@H](CC(C)C)NC(=O)[C@H](C(C)C)NC(=O)[C@H](CCCCNC(=O)OCc2ccccc2)NC1=O (cyclo(FLK(Cbz)VL)) | 8 | 0
CC(C)C[C@@H]1NC(=O)[C@H](C(C)C)N(C)C(=O)[C@@H](CCCCN)NC(=O)[C@@H](Cc2ccccc2)NC(=O)[C@H](Cc2ccccc2)NC1=O | 8 | 5
CC(C)C[C@@H]1NC(=O)[C@H](CC(C)C)NC(=O)[C@@H](Cc2c[nH]c3ccccc23)NC(=O)[C@H](CC(C)C)NC(=O)[C@H](C(C)C)NC1=O (cyclo(LLVL[dW])) | 30 | 18
CC(C)C[C@@H]1NC(=O)[C@H](Cc2ccccc2)NC(=O)[C@H](CC(C)C)NC(=O)[C@@H](C(C)C)NC(=O)[C@H](CCCCN)NC1=O (cyclo(FLK[dV]L)) | 24 | 23

SMILES | growth inhibition (GI) (BXPC-3) [%] | growth inhibition (GI) [1] [%]
CC(C)C[C@@H]1NC(=O)[C@@H](C(C)C)N(C)C(=O)[C@H](CC(C)C)NC(=O)[C@@H](CC(C)C)NC(=O)[C@H](Cc2ccccc2)NC1=O | 35 | 21
CC(C)[C@@H]1NC(=O)[C@H](CC2CCCCC2)NC(=O)[C@H](CO)NC(=O)[C@H](Cc2ccccc2)NC(=O)[C@@H](Cc2ccccc2)N(C)C1=O (cyclo([Cha]V[dNMeF]FS)) | 34 | 11
CC(C)C[C@@H]1NC(=O)[C@H](Cc2ccccc2)NC(=O)[C@@H](Cc2ccccc2)N(C)C(=O)[C@H](C(C)C)NC(=O)[C@H](CC2CCCCC2)NC1=O | 21 | 44
CC[C@@H]1NC(=O)[C@H](CC(C)C)NC(=O)[C@H](CC(C)C)NC(=O)[C@H](Cc2ccccc2)NC(=O)[C@H](CC(C)C)NC1=O (cyclo([Abu]LFLL)) | 0 | 0
CC(C)C[C@@H]1NC(=O)[C@H](C(C)C)N(C)C(=O)[C@@H](CC(C)C)NC(=O)[C@@H](Cc2ccccc2)NC(=O)[C@@H](Cc2ccccc2)NC1=O | 6 | 15
CC(C)C[C@@H]1NC(=O)[C@H](Cc2ccccc2)NC(=O)[C@H](CC(C)C)NC(=O)[C@H](C(C)C)NC(=O)[C@H](CC(C)C)NC1=O | 42 | 25
CC(C)[C@H]1NC(=O)[C@H](CC2CCCCC2)NC(=O)[C@H](COCc2ccccc2)NC(=O)[C@H](Cc2ccccc2)NC(=O)[C@@H](Cc2ccccc2)N(C)C1=O | 80 | 70
CC(C)C[C@@H]1NC(=O)[C@H](Cc2ccccc2)NC(=O)[C@H](CC(C)C)NC(=O)[C@@H](C(C)C)NC(=O)[C@H](CC(C)C)NC1=O | 22 | 45
CC(C)C[C@@H]1NC(=O)[C@H](CC(C)C)N(C)C(=O)[C@H](Cc2ccccc2)NC(=O)[C@H](CC(C)C)N(C)C(=O)[C@H](C(C)C)NC1=O | 9 | 38
CC(C)C[C@@H]1NC(=O)[C@H](C(C)C)NC(=O)[C@@H](CC(C)C)NC(=O)[C@@H](CC(C)C)NC(=O)[C@H](Cc2ccccc2)NC1=O | 0 | 14
CC(C)C[C@@H]1NC(=O)[C@H](Cc2ccccc2)NC(=O)[C@@H](Cc2ccccc2)N(C)C(=O)[C@H](C(C)C)NC(=O)[C@H](CC(C)C)NC1=O | 35 | 51
CC(C)C[C@@H]1NC(=O)[C@H](Cc2ccccc2)NC(=O)[C@@H](CC(C)C)NC(=O)[C@H](C(C)C)NC(=O)[C@H](CC(C)C)NC1=O | 34 | 41
CC(C)C[C@@H]1NC(=O)[C@H](C(C)C)NC(=O)[C@H](CCCCN)NC(=O)[C@H](CC(C)C)N(C)C(=O)[C@H](Cc2ccccc2)NC1=O (cyclo(F[NMeL]KVL)) | 11 | 9
CC[C@H]1NC(=O)[C@H](C(C)C)NC(=O)[C@H](C(C)C)NC(=O)[C@H](Cc2ccccc2)NC(=O)[C@H](C(C)C)NC1=O (cyclo(FVV[dAbu]V)) | 26 | 32
CC(C)C[C@@H]1NC(=O)[C@@H](CC(C)C)NC(=O)[C@H](Cc2ccccc2)NC(=O)[C@H](CC(C)C)NC(=O)[C@@H](C(C)C)NC1=O | 30 | 32
